Where a SMILES comes first, the peptide text is derived from it. Bridges are numbered along the chain shown (N, C = ends). [ ]: non-standard residue; d: D form. 2Nal = N[C@@H](Cc1ccc2ccccc2c1)C(=O)O; Lys(iPr) = CC(C)NCCCC[C@H](N)C(=O)O
Key:
[1] = tested on: CXCL12/CXCR4-mediated chemotaxis; conditions: in vitro; cited from earlier work
CXCR4 = conditions: cited from earlier work
MDA‐MB‐231 breast cancer = MDA‐MB‐231 breast cancer metastatic xenograft model; cited from earlier work
Antidrug antibody = experiment: Antidrug antibody; parameters: species or system human; conditions: all patients included in the analysis datasets
How it was run: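 Serum was sampled repeatedly before and after starting once-daily s.c. dosing. Qualitative direct ELISA: the test compound was immobilised on the plate to capture antibodies, which were detected with HRP-conjugated goat anti-human IgG, IgM and IgA and a tetramethylbenzidine substrate. Pooled normal human serum served as negative control. Serum from hyperimmunised cynomolgus monkeys, at various dilutions, served as positive control.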

cytochromes = conditions: preclinical evaluations, no reference given; cited from earlier work
[2] = tested on: leukocytes and hematopoietic progenitors; conditions: rodent and primate models; cited from earlier work
[3] = rats, excretion studies, no reference given; cited from earlier work
blood CD34+ cell counts = assay type: in vivo, human; conditions: patients
How it was run: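 Pooled data from three open-label trials of once-daily s.c. peptide antagonist. In the dose-escalation trial, patients received 1–30 mg/day, or 2.5 or 20 mg/day, for 28-day cycles with rich sampling. The other two trials gave 20 mg/day with standard-of-care chemotherapy or sunitinib and used sparse sampling. CD34+ counts were measured by flow cytometry. The model was a precursor model with reversible precursor–central transfer and concentration-driven stimulation of mobilisation (Smax, SC50).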

[4] = assay type: in vivo, human
How it was run: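 The analysis used 767 plasma samples from 147 patients given once-daily s.c. doses. Concentrations were measured by validated LC-MS/MS (LLOQ 0.2, ULOQ 100 ng/mL). The data were fitted with a two-compartment nonlinear mixed-effects model with first-order absorption and dose-dependent clearance. Exponential interindividual variability was used, with allometric body-weight scaling to an 80.1-kg subject. The model was built on rich dose-escalation data, then refined with sparse data. Absorption rate was later fixed at 10 h-1.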

[5] = population PK typical value, s.c.

For `CC(C)NCCCC[C@H](NC(=O)[C@H]1CCC(=O)N[C@@H](Cc2ccccc2)C(=O)N[C@@H](Cc2ccc(O)cc2)C(=O)N[C@@H](CCCCNC(C)C)C(=O)N[C@H](CCCNC(=N)N)C(=O)N[C@@H](Cc2ccc3ccccc3c2)C(=O)NCC(=O)N1)C(N)=O` [LY2510924] (FY[Lys(iPr)][dR][2Nal]G[dE][Lys(iPr)]-NH2; lactam N-7), the “value observed in chemotaxis inhibition assays” value [1] is given as 0.26 nM, the CXCR4 agonist properties (CXCR4) is given as “does not exhibit any CXCR4 agonist properties” and the “effect on tumor metastasis” value (MDA‐MB‐231 breast cancer) is given as “inhibit tumor metastasis”. For the same compound, the “patients who developed ADA” value (Antidrug antibody) was “None”, the “substrate, inhibitor or inducer of cytochromes” value (cytochromes) was “not a substrate, an inhibitor, or an inducer of cytochromes” and the “mobilization of leukocytes and hematopoietic progenitors to the blood stream” value [2] was “dose‐ and time‐dependent mobilization”. The “dose recovered as parent drug in urine” value [3] was less than 40%, the “SC50, LY2510924 concentration at which half of the maximum stimulatory effect is achieved” value (blood CD34+ cell counts; PK/PD model typical value, plasma concentration) was 6.87 ng/mL and the “Smax, maximum stimulatory effect of LY2510924 on CD34+ cell mobilization” value (blood CD34+ cell counts; PK/PD model typical value, s.c. once daily) was 13.1. The EC50 (blood CD34+ cell counts; read-out: SC50, LY2510924 concentration at which half of the maximum stimulatory effect is achieved, conversion of 6.87 ng/mL, plasma concentration) was 5.78 nM, the “TVKA, estimates of typical first‐order absorption rate when estimated” value ([4]; high and poorly estimated, before fixing, s.c.) was greater than 40 h⁻¹ and the “TVV2/F, typical apparent central volume of distribution” value ([4]; population PK typical value, 80.1-kg subject, s.c.) was 35.0 L. For the same compound, the “TVCLmin/F, typical minimum apparent elimination clearance” value ([4]; population PK typical value, 80.1-kg subject, s.c. once daily, 147 patients) was 4.75 L/h, the “TVQ/F, typical apparent distribution clearance” value [4, 5] was 3.74 L/h and the “TVV3/F, typical apparent peripheral volume of distribution” value [4, 5] was 21.9 L. The “bV, typical allometric exponent specific to central volume” value ([4]; population PK, body weight scaling relative to 80.1 kg) was 0.948.

From PMC5613202 (CPT: Pharmacometrics & Systems Pharmacology, 2017)
